The target in series [1] is T1, Aurora kinase B (Homo sapiens, UniProt Q96GD4). Kind of series: Inhibition of human Aurora B assessed as residence time by rapid dilution method.
Series [2] addresses T2, Cytochrome P450 2C9 (Homo sapiens, UniProt P11712). Kind of series: Inhibition of CYP2C9. Type of series: ADME.
Series [3] can be described thus: Permeability by PAMPA. The class given is ADME. To be noted: read-out: permeability.
For series [4], the target named is T3, Cytochrome P450 2D6 (Homo sapiens, UniProt P10635). Kind of series: Inhibition of CYP2D6. The class given is ADME. The method in brief: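 Human liver microsomes incubated with a selective probe substrate for each CYP isozyme, with and without test compound. Metabolite formation quantified by LC/MS/MS. Activity with compound normalized to activity without compound and expressed as percent of control. IC50 derived from the concentration response.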

Series [5] concerns the target Insulin-like growth factor 1 receptor (Homo sapiens, UniProt P08069). Kind of series: Inhibition of IGF1R. The method, boiled down: (§1)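 Part of a 328 human protein and lipid kinase selectivity panel run as in vitro activity or binding assays.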
In series [6] the target is Hepatocyte growth factor receptor (Homo sapiens, UniProt P08581). Kind of series: Inhibition of MET.
In series [7] the target is T4, Aurora kinase A (Homo sapiens, UniProt O14965).
T4 sequence (O14965 whole entry): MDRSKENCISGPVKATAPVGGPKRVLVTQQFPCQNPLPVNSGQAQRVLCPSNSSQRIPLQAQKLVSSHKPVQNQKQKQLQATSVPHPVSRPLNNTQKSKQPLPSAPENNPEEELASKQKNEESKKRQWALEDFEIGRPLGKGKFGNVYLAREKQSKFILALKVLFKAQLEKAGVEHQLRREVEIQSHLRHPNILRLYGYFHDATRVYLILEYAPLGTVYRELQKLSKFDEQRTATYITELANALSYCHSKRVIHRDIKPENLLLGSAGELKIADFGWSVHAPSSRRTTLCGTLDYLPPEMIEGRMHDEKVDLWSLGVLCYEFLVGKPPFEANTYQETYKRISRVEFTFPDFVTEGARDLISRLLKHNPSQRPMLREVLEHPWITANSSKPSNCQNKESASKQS
Kind of series: Inhibition of human Aurora A.

Series [8] relates to A549. Kind of series: Antiproliferative activity against human A549 cells after 6 to 7 days by celltiter-glo luminescence assay in absence of 70% human serum albumin. The class given is functional, cell-based.
Series [9] in a line: Plasma clearance in iv dosed rat. Type of series: ADME, organism-based.
The nature of series [10]: Half life in iv dosed rat. The class given is ADME, organism-based. Conditions: in vivo.
Series [11] can be described thus: Volume of distribution at steady state in iv dosed rat. The class given is ADME, organism-based. Conditions: in vivo, read-out: Vdss.
The test system of series [12] is A549. Kind of series: Selectivity ratio of EC50 for human A549 cells in presence of 70% human serum albumin to EC50 for human A549 cells in absence of 70% human serum albumin. The class given is functional.
For series [13], the target named is Tyrosine-protein kinase Lck (Homo sapiens) (UniProt P06239). Kind of series: Inhibition of LCK.
The species entered for series [14] is Homo sapiens. Kind of series: Selectivity ratio of IC50 for human Aurora A to IC50 for human Aurora B.
Series [15] deals with T1, Aurora kinase B. Kind of series: Inhibition of human Aurora B by in vitro inhibition assay.
A short description of series [16]: Inhibition of ROCK. The method in brief: as §1
Series [17] can be described thus: Solubility at pH 4. Conditions: buffer. Type of series: physicochemical.
Series [18] relates to Mus musculus. Kind of series: Dose normalized AUC (0 to infinity) in mouse at 2 mg/kg, iv administered as single dose. The class given is ADME, organism-based. The arrangement: time infinity, dose 2 mg/kg, route intravenous. To be noted: in vivo. The method in brief: (§2)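 Conscious mice received a single intravenous dose. Blood clearance, dose-normalized AUC(0-∞) and steady-state volume of distribution were derived from the profile.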

Series [19] can be described thus: Volume of distribution at steady state in mouse at 2 mg/kg, iv administered as single dose. Type of series: ADME, organism-based. The arrangement: dose 2 mg/kg, route intravenous. Conditions: in vivo, read-out: Vdss. The method in brief: as §2
The nature of series [20]: Mean residence time in mouse at 2 mg/kg, iv administered as single dose. The class given is ADME, organism-based. The arrangement: dose 2 mg/kg, route intravenous. Conditions: in vivo.
Series [21] addresses T5, Cytochrome P450 1A2 (Homo sapiens, UniProt P05177).
T5 sequence (P05177 whole entry): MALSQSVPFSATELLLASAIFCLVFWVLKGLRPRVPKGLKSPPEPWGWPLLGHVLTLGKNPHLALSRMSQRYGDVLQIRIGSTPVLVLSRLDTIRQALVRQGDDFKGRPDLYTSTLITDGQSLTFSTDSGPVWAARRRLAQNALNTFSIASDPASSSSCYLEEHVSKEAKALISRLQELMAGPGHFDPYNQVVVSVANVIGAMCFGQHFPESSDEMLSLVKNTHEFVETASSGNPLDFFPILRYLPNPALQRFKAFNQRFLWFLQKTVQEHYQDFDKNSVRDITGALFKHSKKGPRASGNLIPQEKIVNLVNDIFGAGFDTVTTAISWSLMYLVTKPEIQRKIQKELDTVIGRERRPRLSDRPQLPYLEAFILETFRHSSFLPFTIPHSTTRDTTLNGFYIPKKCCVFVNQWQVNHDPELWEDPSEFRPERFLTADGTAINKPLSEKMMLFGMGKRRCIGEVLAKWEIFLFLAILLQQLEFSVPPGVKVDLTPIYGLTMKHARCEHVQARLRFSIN
Kind of series: Inhibition of CYP1A2 in human liver microsomes using phenacetin as substrate. Type of series: ADME, Microsome. The method, boiled down: (§3)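 Human liver microsome incubations with a selective probe substrate for each CYP isozyme. Product formation was read by LC/MS/MS. Activity with compound was normalized to activity without compound and expressed as percent of control activity.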

Series [22] in a line: Blood clearance in mouse at 2 mg/kg, iv administered as single dose. Conditions: whole blood. The arrangement: dose 2 mg/kg, route intravenous. Type of series: ADME, organism-based. The method, boiled down: as §2
The test system of series [23] is Mus musculus. Kind of series: Inhibition of histone H3 phosphorylation in ip dosed mouse xenografted with human COLO205 cells after 30 hrs. The class given is functional, organism-based. Conditions: COLO 205. The method in brief: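 Mice bearing advanced Colo205 tumors were treated intraperitoneally at several doses. Tumor phospho-histone H3 (Ser10) was measured by ELISA 30 h post dose and expressed as percent inhibition relative to control.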

Series [24] deals with T2, Cytochrome P450 2C9. Kind of series: Inhibition of CYP2C9 in human liver microsomes using diclofenac as substrate. The class given is ADME, Microsome. The method, boiled down: as §3
For series [25], the target named is T6, Aurora kinase C (Homo sapiens) (UniProt Q9UQB9).
T6 sequence (whole entry): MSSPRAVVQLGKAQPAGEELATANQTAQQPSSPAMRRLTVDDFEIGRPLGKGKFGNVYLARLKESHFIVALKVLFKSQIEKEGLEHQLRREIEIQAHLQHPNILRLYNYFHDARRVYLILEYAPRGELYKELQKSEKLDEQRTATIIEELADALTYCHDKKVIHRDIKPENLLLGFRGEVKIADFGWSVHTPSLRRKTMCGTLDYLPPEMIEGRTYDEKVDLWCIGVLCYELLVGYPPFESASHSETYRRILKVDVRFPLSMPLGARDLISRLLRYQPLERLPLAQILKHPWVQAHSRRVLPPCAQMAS
Kind of series: Inhibition of human Aurora C assessed as dissociation half life by rapid dilution method.

In series [26] the test system is HL-60. Kind of series: Antitumor activity against human HL60 cells xenografted in nude mouse assessed as complete tumor regression at 75 mg/kg, ip QD for 5 days and for 2 cycles. Type of series: functional, organism-based. The arrangement: dose 75 mg/kg. The method, boiled down: (§4)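 Subcutaneous HL-60 xenografts in nude mice. Dosing was intraperitoneal, once daily for five days, repeated for two cycles (qdx5 ×2), at 75 or 100 mg kg-1. Untreated mice served as controls. Tumors were followed for regression and for regrowth up to 51 days after the last dose.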

Series [27] concerns the target Cytochrome P450 3A4 (Homo sapiens, UniProt P08684). Kind of series: Inhibition of CYP3A4 in human liver microsomes using midazolam as substrate. The class given is ADME, Microsome. The method, boiled down: (§5)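 Human liver microsomes were incubated with a selective probe substrate for each CYP isozyme across a compound concentration series. Product formation was monitored by LC/MS/MS. Activity was normalized to the no-compound control, expressed as percent of control activity, and used to generate an IC50.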

Series [28] concerns HL-60. Kind of series: Antitumor activity against human HL60 cells xenografted in nude mouse assessed as complete suppression of tumor regrowth at 100 mg/kg, ip QD for 5 days and for 2 cycles measured on day 51 post last dose. Type of series: functional, organism-based. The arrangement: dose 100 mg/kg. The method in brief: as §4
Series [29] deals with Cytochrome P450 2C19 (Homo sapiens, UniProt P33261). Kind of series: Inhibition of CYP2C19 in human liver microsomes using S-mephenytoin as substrate. Type of series: ADME, Microsome. The method in brief: as §5
Series [30] has as its target T7, Aurora kinase C (Homo sapiens, UniProt Q9UQB9).
T7 sequence (Q9UQB9 whole entry): T6 sequence (whole entry)
Kind of series: Competitive inhibition of Aurora C ATP binding site.

Series [31] has as its system HL-60. Kind of series: Antitumor activity against human HL60 cells xenografted in nude mouse assessed as complete tumor regression at 100 mg/kg, ip QD for 5 days and for 2 cycles. The arrangement: dose 100 mg/kg. The class given is functional, organism-based. The method in brief: as §4
Series [32] deals with T3, Cytochrome P450 2D6. Kind of series: Inhibition of CYP2D6 in human liver microsomes using bufuralol as substrate. The class given is ADME, Microsome. The method, boiled down:
as §5

Series [33] deals with T7, Aurora kinase C. Kind of series: Competitive inhibition of human Aurora C ATP binding site.

The values that follow come from ChEMBL document CHEMBL1157791, “Discovery of GSK1070916, a potent and selective inhibitor of Aurora B/C kinase” (J Med Chem, 2010).

Calls of active or inactive are those of the source. The calls are words filed in the database; no cut-off is given here.

T1 sequence (Q96GD4 whole entry): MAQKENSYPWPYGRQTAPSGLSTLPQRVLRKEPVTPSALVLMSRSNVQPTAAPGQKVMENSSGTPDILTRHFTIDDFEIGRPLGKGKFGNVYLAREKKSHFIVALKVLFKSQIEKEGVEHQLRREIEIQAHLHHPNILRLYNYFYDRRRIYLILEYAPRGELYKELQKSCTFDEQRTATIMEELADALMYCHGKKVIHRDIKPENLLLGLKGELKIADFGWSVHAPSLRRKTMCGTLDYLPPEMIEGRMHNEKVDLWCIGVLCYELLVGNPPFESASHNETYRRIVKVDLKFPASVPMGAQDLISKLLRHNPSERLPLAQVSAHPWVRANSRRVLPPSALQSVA
T2 sequence (P11712 whole entry): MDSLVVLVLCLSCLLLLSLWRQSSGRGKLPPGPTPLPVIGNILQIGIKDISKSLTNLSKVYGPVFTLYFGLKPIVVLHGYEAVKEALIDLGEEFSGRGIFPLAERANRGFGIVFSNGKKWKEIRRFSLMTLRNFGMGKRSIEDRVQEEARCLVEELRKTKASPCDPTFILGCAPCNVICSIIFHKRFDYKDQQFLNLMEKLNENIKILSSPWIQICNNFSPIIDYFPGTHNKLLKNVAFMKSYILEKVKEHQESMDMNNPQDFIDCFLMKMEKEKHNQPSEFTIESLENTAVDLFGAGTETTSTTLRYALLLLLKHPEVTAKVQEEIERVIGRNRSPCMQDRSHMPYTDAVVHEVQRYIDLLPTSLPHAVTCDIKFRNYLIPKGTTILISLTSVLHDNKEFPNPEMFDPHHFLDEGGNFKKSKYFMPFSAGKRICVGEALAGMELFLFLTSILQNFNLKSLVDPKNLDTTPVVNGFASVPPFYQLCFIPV
T3 sequence (P10635 whole entry): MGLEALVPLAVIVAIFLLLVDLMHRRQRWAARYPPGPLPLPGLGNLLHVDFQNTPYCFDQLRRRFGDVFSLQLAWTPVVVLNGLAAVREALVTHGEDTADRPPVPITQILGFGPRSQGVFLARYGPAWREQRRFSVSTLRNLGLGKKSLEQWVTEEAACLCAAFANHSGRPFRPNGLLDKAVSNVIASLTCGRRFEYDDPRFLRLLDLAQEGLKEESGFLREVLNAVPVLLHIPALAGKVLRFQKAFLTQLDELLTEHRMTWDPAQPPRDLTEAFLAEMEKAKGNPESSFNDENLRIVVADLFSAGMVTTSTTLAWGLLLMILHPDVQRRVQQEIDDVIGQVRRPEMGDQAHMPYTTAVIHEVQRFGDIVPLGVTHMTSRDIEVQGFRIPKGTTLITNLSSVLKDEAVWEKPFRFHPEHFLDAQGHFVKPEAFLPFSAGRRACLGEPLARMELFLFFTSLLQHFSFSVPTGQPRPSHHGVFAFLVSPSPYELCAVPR
Sequence of Hepatocyte growth factor receptor (P08581 whole entry): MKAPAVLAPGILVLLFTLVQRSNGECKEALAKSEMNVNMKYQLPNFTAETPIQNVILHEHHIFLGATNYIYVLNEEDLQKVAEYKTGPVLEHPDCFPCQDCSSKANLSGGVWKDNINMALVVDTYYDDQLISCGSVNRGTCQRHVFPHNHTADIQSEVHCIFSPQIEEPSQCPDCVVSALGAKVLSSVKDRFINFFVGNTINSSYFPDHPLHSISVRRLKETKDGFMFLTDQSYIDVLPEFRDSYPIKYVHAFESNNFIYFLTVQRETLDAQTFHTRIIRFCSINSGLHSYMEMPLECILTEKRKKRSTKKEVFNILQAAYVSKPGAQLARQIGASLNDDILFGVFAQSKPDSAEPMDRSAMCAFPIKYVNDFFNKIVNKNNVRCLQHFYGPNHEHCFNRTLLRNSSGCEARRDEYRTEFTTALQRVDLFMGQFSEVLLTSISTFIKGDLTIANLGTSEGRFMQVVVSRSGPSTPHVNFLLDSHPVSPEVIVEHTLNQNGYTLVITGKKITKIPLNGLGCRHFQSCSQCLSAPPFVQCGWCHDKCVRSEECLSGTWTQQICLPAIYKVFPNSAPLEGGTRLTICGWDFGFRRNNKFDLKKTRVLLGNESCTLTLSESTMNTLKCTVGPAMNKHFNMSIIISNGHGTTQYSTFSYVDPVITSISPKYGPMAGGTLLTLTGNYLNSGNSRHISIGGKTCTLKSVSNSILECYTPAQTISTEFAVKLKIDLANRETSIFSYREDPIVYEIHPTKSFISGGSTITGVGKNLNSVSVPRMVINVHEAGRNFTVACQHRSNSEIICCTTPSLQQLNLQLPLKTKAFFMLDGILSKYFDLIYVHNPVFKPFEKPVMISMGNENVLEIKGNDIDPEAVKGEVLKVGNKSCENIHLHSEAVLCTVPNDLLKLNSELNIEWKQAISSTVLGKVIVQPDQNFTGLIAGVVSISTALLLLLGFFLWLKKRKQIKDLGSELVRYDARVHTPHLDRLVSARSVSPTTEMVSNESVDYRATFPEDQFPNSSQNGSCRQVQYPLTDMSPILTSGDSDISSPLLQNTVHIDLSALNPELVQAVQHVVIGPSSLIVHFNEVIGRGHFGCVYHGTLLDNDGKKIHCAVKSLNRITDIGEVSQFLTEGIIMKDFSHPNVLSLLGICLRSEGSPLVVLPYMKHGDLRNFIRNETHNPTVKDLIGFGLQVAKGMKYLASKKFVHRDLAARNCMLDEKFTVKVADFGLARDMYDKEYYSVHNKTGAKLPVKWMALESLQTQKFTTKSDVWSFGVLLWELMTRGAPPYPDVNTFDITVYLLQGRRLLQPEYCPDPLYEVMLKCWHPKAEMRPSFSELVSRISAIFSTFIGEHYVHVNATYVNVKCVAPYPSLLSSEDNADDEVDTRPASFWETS
Sequence of Cytochrome P450 2C19 (P33261 whole entry): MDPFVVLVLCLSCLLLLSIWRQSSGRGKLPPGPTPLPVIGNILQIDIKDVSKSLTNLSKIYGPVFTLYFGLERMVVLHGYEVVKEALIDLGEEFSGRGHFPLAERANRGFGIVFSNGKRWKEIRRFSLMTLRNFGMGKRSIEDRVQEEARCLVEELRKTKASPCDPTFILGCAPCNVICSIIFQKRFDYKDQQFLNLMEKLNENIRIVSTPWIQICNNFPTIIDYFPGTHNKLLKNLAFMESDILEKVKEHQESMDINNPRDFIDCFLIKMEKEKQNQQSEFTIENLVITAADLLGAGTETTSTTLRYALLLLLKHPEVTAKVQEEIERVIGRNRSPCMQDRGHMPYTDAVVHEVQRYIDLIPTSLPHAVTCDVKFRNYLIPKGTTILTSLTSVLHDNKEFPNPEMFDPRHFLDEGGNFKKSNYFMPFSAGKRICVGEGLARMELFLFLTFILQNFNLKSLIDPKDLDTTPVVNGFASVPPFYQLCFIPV
Sequence of Cytochrome P450 3A4 (P08684 whole entry): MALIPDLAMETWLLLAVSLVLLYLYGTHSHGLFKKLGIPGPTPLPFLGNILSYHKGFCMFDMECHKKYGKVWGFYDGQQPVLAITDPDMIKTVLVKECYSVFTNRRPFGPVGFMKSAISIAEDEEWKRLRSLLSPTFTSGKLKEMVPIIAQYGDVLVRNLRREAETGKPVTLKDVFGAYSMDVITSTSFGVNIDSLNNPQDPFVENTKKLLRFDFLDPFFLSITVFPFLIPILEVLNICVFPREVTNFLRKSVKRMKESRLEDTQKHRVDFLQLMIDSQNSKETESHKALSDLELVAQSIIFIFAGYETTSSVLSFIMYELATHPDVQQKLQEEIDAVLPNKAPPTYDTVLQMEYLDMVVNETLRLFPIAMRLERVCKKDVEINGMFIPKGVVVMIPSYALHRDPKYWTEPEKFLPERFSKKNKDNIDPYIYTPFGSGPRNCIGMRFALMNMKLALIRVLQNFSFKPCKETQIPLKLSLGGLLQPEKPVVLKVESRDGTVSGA
Sequence of Tyrosine-protein kinase Lck (Homo sapiens) (P06239 2-509 limits assumed): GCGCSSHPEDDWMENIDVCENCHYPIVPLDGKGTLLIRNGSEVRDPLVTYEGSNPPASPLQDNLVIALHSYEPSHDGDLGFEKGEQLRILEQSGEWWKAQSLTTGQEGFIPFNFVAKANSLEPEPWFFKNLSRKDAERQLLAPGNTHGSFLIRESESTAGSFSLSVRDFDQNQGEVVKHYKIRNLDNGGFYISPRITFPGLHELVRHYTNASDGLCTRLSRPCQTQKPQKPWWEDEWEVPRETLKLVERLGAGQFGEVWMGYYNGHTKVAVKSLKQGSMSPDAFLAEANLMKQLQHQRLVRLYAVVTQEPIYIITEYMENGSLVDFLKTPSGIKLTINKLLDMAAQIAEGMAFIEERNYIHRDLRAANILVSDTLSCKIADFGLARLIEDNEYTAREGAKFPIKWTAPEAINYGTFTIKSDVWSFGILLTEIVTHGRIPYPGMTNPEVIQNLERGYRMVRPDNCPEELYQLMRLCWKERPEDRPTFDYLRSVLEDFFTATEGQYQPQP

Take `CCn1cc(-c2ccnc3[nH]ccc23)c(-c2ccc(NC(=O)Nc3ccccc3)cc2)n1`: the TIME in series [1] amounted to 0.128 h. The IC50 in series [2] is under 100 nM; in series [4], under 100 nM; in series [5], 158 nM; in series [6], 316 nM; in [7] it was 631 nM. In addition, in [3], the Papp stood at 17 ×10⁻⁶ cm/s. In addition, in series [8], the EC50 is 79 nM. The clearance in [9] came out at 128 mL/min/kg. Also, the half-life in series [10] was 12 min. In addition, in [11], the Vd was 1.7 L/kg.
For the compound `CCn1cc(-c2ccnc3[nH]c(-c4cccc(CN(C)C)c4)cc23)c(-c2ccc(NC(=O)Nc3ccccc3)cc2)n1`, the “Ratio EC50” value in [12] is listed as 10. In addition, the inhibition result in series [13], in series [6] and in [16] was “Active” in each case. For the same compound, the Ratio IC50 in [14] was 3. Moreover, the IC50 was determined as 20 nM in [15] and 53 nM in series [7]. The compound also showed an EC50 in series [8] of 14 nM.
For the compound `CCNC(=O)Nc1ccc(-c2nn(CC)cc2-c2ccnc3[nH]c(-c4cccc(CN(C)C)c4)cc23)cc1`, in series [14], the Ratio IC50 amounted to 42. The results for the IC50 in [15] and in series [7] were 3 nM and 128 nM, respectively. Also, the 50% effective concentration (EC50) in [8] was 12 nM.
In series [17], `CCn1cc(-c2ccnc3[nH]c(-c4cccc(CN(C)C)c4)cc23)c(-c2ccc(NC(=O)N(C)C)cc2)n1` [GSK-1070916] had a solubility of over 10000 µg/mL. For the same compound, the AUC in series [18] amounted to 345 ng·h/mL/mg/kg. Besides, in series [19], the Vd was determined as 0.8 L/kg. In [20], this compound returned an MRT of 18 min. Further, the half-maximal inhibitory concentration (IC50) in series [21] is over 33000 nM; in [15], 5 nM; in [24], 38000 nM; in [29], 81000 nM; in [30], 6.5 nM; in series [32], 12000 nM. Besides, the clearance in series [22] is 49.4 mL/min/kg. Besides, the inhibition entry in series [23] is “Dose-dependent effect”. Moreover, the Activity in series [25] worked out at 270 min. In addition, the inhibition entry in series [26], in [28] and in series [31] was “Active” in each case. Moreover, in series [27], the “inhibition (INH)” value was “Not Active”. For the same compound, the inhibitory constant (Ki) in [30] and in series [33] was 1.5 nM each time.
In series [30], `CCN(CCCOc1ccc2c(Nc3cc(CC(=O)Nc4cccc(F)c4)n[nH]3)ncnc2c1)CCOP(=O)(O)O` [BARASERTIB] showed an IC50 of 17 nM.
